Assay results from different studies.
Target: STE20-like serine/threonine-protein kinase (SLK, Homo sapiens, UniProt Q9H2G2)

Cn1c2c(c3ccc(Cl)c(Cl)c31)C(C#N)C1(CCNCC1)NC2=O (racemic)
ΔTm (thermal stability, DSF; 10 µM): -0.1 °C

Cn1nc(C(=O)NCc2ccc(C(=O)O)cc2)cc1-c1ccc2[nH]ccc2c1
remaining binding (cell-free assay, competition with immobilised ligand; 0.1 µM): 65%

Cn1c2c(c3ccc(Cl)c(Cl)c31)C(C#N)C(C)(C)NC2=O (stereo not shown)
ΔTm (thermal stability, DSF; 10 µM): -0.1 °C

O=C(O)c1cc(-c2ccc(C3CCNCC3)cc2)c2ccc(-c3ccc(C(F)(F)F)cc3)cc2c1
remaining binding (cell-free assay, competition with immobilised ligand; 1 µM): 100%

CN1CCC2(CC1)NC(=O)c1c(c3ccc(Cl)c(Cl)c3n1C)C2C#N (racemic)
ΔTm (thermal stability, DSF; 10 µM): -0.5 °C

COc1cc(Cl)c(C(=O)N[C@@H](CN[C@H]2CC[C@@H](N)CC2)Cc2ccc(C#N)cc2)cc1-c1ccc(CN[C@H](C)c2ccc(C)cc2)o1
remaining activity (enzyme activity, inhibitor; 1 µM): 95%

CS(=O)(=O)CCNCc1ccc(-c2ccc3ncnc(Nc4ccc(OCc5cccc(F)c5)c(Cl)c4)c3c2)o1
remaining signal (cell-free assay; 0.5 µM): 85.1%

Nc1ncnc2occ(-c3ccc(NC(=O)Nc4cc(C(F)(F)F)ccc4F)cc3)c12
remaining signal (cell-free assay, inhibitor; 20 µM): 0.05%

CCN1CCC2(CC1)NC(=O)c1c(c3ccc(Cl)c(Cl)c3n1C)C2C#N (racemic)
ΔTm (thermal stability, DSF; 10 µM): 0.1 °C

CCN(CC)CCNC(=O)c1c(C)[nH]c(/C=C2\C(=O)Nc3ccc(F)cc32)c1C
remaining signal (cell-free assay; 0.5 µM): 63.8%

O=C(N1CCS(=O)(=O)CC1)N1C[C@H](c2ccc(OC(F)(F)F)cc2)C[C@H](c2nc(C3CC3)no2)C1
remaining binding (cell-free assay, competition with immobilised ligand; 1 µM): 100%

Cc1ccc(Nc2nccc(N(C)c3ccc4c(C)n(C)nc4c3)n2)cc1S(N)(=O)=O
remaining activity (enzyme activity, inhibitor; 0.5 µM): 84.9%

CCN1CCN(Cc2ccc(NC(=O)c3ccc(C)c(Oc4ccnc5[nH]ccc45)c3)cc2C(F)(F)F)CC1
inhibition (target engagement in cells, inhibitor, chemoproteomics; Huh-7; 10 µM): -24.5%

CC1(C)NC(=O)c2[nH]c3c(Cl)c(Cl)ccc3c2C1C#N (stereo not shown)
ΔTm (thermal stability, DSF; 10 µM): -0.5 °C

CNC(=O)Nc1ccc2c(c1)CC[C@@]21OC(=O)N(CC(=O)N(Cc2ccc(F)cc2)[C@@H](C)C(F)(F)F)C1=O
remaining binding (cell-free assay, competition with immobilised ligand; 1 µM): 82%

CN1CC(Oc2cnc(C#N)cc2-c2ccn3nc(NC(=O)C4CC4)cc3c2)C1
inhibition (enzyme activity, inhibitor; 1 µM): 7%

COc1cc(Nc2c(C#N)cnc3cc(OCCCN4CCN(C)CC4)c(OC)cc23)c(Cl)cc1Cl
remaining signal (cell-free assay; 0.5 µM): 21.6%

COc1cc(-c2cc(-c3ccc(N4CCNCC4)cc3)cnc2C)cc(OC)c1OC
inhibition (enzyme activity, inhibitor; 1 µM): 43%

CC/C(=N\NC(=O)NCc1cccc(O)c1)c1ccc(O)c(C)c1O
inhibition (enzyme activity, inhibitor; 0.1 µM): 4%

O=C1NC(c2ccccn2)Sc2ccccc21 (stereo not shown)
remaining binding (cell-free assay, competition with immobilised ligand; 1 µM): 76%

Cc1sc(C(=O)NC2COC2)cc1-n1cc(NC(=O)Nc2c(F)cccc2Cl)cn1
remaining activity (enzyme activity, inhibitor; 10 µM): 99.7%

CC1=C(C#N)C(c2ccc3c(c2)c(NC(=O)c2ccccc2C)nn3C)C(C#N)=C(C)N1
remaining binding (cell-free assay, competition with immobilised ligand; 1 µM): 88%

N#CCCc1ccc2c(c1)-c1[nH]c3ccc([N+](=O)[O-])cc3c1CC(=O)N2
remaining signal (cell-free assay; 0.5 µM): 87.2%

CC(=O)C1=C(C)N(c2cccc(C(F)(F)F)c2)C(=O)N[C@@H]1c1ccc(C#N)nc1
remaining binding (cell-free assay, competition with immobilised ligand; 1 µM): 98.4%

CC(C)(C)c1nc(-c2cccc(NS(=O)(=O)c3c(F)cccc3F)c2F)c(-c2ccnc(N)n2)s1
remaining activity (enzyme activity, inhibitor, radiometric; 1 µM): 90%
